Test results published in ChEMBL document CHEMBL3102781, “Synthesis and activity of substituted heteroaromatics as positive allosteric modulators for α4β2α5 nicotinic acetylcholine receptors” (Bioorg Med Chem Lett, 2014).
Active and inactive are the calls of the source. The calls are words filed in the database; no cut-off is given here.

Assays:
[1] = target: T1, Nicotinic acetylcholine receptor alpha4/beta2/alpha5 (Homo sapiens) (UniProt P17787+P43681+P30532); assay: Positive allosteric modulation of human alpha4beta2alpha5 nACHR expressed in HEK-tsA201 cells assessed as potentiation of nicotine-induced current at 1 uM preincubated for 15 mins followed by nicotine-treatment by fluorometric analysis; type: cell-based
Method in brief: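 In human α4β2α5 AChR HEK tsA201 cells (200,000/well, 20 h at 29 °C before testing), compound was added 15 min before nicotine. Potentiation of the nicotine response was read by membrane-potential fluorescence on a FLEXstation, with 3–4 wells averaged per point.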

[2] = target: T1, Nicotinic acetylcholine receptor alpha4/beta2/alpha5 (Homo sapiens); assay: Agonist activity at human alpha4beta2alpha5 nACHR expressed in HEK-tsA201 cells by fluorometric analysis; type: cell-based
[3] = target: T1, Nicotinic acetylcholine receptor alpha4/beta2/alpha5 (Homo sapiens); assay: Positive allosteric modulation of human alpha4beta2alpha5 nACHR expressed in HEK-tsA201 cells assessed as potentiation of nicotine-induced current preincubated for 15 mins followed by nicotine-treatment by fluorometric analysis relative to NS9283; type: cell-based
Method in brief: (§1)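 Human AChR subtypes were stably expressed in HEK tsA201 cells grown in DMEM with 10% FBS at 37 °C. Plating was 150,000/well for lines without α5 and 200,000/well for α5 lines, on poly-D-lysine plates. β2-containing lines were incubated 20 h at 29 °C before testing. Serial dilutions of compound were added 15 min before nicotine. Membrane-potential fluorescence was read on a FLEXstation, with 3–4 wells per point and a Hill equation fit.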

[4] = target: Nicotinic acetylcholine receptor alpha4/beta2/alpha5 (Homo sapiens, UniProt P17787+P30532+P43681); assay: Positive allosteric modulation of human alpha4beta2alpha5 nACHR expressed in HEK-tsA201 cells assessed as potentiation of nicotine-induced current preincubated for 15 mins followed by nicotine-treatment by fluorometric analysis; type: cell-based; method in brief: as §1
Sequence of Nicotinic acetylcholine receptor alpha4/beta2/alpha5 (P17787 whole entry): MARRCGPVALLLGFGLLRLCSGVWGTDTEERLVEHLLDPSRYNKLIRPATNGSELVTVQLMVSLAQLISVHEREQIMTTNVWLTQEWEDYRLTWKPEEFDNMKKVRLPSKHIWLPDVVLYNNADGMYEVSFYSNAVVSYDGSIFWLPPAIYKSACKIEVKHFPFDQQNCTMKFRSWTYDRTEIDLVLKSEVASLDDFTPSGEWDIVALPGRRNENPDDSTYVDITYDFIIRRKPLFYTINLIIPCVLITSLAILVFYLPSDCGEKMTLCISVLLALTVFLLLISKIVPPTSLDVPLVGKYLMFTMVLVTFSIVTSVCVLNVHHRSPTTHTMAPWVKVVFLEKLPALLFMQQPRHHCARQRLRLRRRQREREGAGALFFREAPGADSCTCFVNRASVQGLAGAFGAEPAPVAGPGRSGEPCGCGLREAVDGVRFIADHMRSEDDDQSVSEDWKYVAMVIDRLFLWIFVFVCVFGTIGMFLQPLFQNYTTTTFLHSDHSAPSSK
Sequence of Nicotinic acetylcholine receptor alpha4/beta2/alpha5 (P43681 whole entry): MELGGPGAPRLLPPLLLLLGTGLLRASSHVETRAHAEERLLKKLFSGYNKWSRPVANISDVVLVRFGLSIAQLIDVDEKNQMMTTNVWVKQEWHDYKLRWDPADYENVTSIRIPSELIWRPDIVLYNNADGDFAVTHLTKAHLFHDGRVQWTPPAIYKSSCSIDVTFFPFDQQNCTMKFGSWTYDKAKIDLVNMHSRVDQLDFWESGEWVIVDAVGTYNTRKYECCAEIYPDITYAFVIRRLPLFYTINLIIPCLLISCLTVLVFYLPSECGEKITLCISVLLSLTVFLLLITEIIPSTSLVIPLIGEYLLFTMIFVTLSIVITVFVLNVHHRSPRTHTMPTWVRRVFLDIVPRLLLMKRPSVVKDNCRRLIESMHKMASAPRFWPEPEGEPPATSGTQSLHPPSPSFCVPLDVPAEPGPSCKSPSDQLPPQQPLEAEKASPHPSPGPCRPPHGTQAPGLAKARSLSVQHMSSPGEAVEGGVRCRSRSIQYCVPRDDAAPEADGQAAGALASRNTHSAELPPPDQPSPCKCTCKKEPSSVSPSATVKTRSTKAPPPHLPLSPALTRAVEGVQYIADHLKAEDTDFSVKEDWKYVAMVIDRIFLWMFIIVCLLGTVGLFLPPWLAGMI
Sequence of Nicotinic acetylcholine receptor alpha4/beta2/alpha5 (P30532 whole entry): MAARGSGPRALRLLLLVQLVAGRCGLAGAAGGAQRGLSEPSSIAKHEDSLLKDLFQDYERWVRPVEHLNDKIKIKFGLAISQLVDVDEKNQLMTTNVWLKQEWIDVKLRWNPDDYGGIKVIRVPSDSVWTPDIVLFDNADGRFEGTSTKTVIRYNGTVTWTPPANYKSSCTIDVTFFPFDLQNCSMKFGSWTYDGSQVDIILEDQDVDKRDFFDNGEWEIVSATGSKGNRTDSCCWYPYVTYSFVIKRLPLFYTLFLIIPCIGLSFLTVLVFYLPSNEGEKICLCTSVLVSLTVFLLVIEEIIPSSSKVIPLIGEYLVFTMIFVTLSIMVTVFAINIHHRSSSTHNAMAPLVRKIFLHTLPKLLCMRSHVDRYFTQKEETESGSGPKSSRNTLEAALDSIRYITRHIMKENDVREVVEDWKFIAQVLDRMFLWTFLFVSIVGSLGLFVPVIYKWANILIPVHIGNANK

[5] = target: T2, Neuronal acetylcholine receptor; alpha4/beta2 (Homo sapiens, UniProt P17787+P43681); assay: Positive allosteric modulation of alpha4beta2 nACHR (unknown origin); type: protein-complex assay
T2 sequence (P17787 whole entry): as the sequence (P17787 whole entry) above
T2 sequence (P43681 whole entry): as the sequence (P43681 whole entry) above

[6] = target: Nicotinic acetylcholine receptor alpha3/beta4/alpha5 (Homo sapiens) (UniProt P30926+P32297+P30532); assay: Positive allosteric modulation of human alpha3beta4alpha5 nACHR expressed in HEK-tsA201 cells assessed as potentiation of nicotine-induced current preincubated for 15 mins followed by nicotine-treatment by fluorometric analysis; type: cell-based; method in brief: as §1
[7] = target: Neuronal acetylcholine receptor; alpha3/beta2 (Homo sapiens) (UniProt P17787+P32297); assay: Positive allosteric modulation of human alpha3beta2 nACHR expressed in HEK-tsA201 cells assessed as potentiation of nicotine-induced current preincubated for 15 mins followed by nicotine-treatment by fluorometric analysis; type: cell-based; method in brief: as §1
[8] = target: Nicotinic acetylcholine receptor alpha3/beta2/alpha5 (Homo sapiens) (UniProt P17787+P32297+P30532); assay: Positive allosteric modulation of human alpha3beta2alpha5 nACHR expressed in HEK-tsA201 cells assessed as potentiation of nicotine-induced current preincubated for 15 mins followed by nicotine-treatment by fluorometric analysis; type: cell-based; method in brief: as §1
[9] = target: Neuronal acetylcholine receptor; alpha3/beta4 (Homo sapiens) (UniProt P30926+P32297); assay: Positive allosteric modulation of human alpha3beta4 nACHR expressed in HEK-tsA201 cells assessed as potentiation of nicotine-induced current preincubated for 15 mins followed by nicotine-treatment by fluorometric analysis; type: cell-based; method in brief: as §1
[10] = target: T2, Neuronal acetylcholine receptor; alpha4/beta2; assay: Positive allosteric modulation of human alpha4beta2 nACHR expressed in HEK-tsA201 cells assessed as potentiation of nicotine-induced current preincubated for 15 mins followed by nicotine-treatment by fluorometric analysis; type: cell-based; method in brief: as §1
[11] = Half life in mouse at 1 mg/kg, iv and 2 mg/kg, po; type: ADME, organism-based; conditions: in vivo
Method in brief: (§2)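 Mouse pharmacokinetics. Each compound was dosed 1 mg/kg IV and 2 mg/kg PO. From these the following were derived: clearance, half-life, PO AUC, PO Cmax, volume of distribution and oral bioavailability (F%).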

Mus musculus [12] = assay: Oral bioavailability in mouse at 2 mg/kg; type: ADME, organism-based; conditions: in vivo; method in brief: as §2
Mus musculus [13] = assay: Volume of distribution in mouse at 1 mg/kg, iv and 2 mg/kg, po; type: ADME, organism-based; conditions: in vivo; method in brief: as §2
Mus musculus [14] = assay: AUC in mouse at 2 mg/kg, po; type: ADME, organism-based, Plasma; parameters: dose 2 mg/kg, route oral; conditions: in vivo; method in brief: as §2
[15] = Drug uptake in mouse brain at 10 mg/kg, ip after 2 hrs; type: ADME, organism-based; parameters: dose 10 mg/kg, route intraperitoneal; conditions: read-out: Drug uptake
Method in brief: (§3)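 Mice were given 10 mg/kg by intraperitoneal injection. Plasma and brain drug levels were measured 2 h after dosing.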

[16] = Plasma concentration in mouse at 10 mg/kg, ip after 2 hrs; type: ADME, organism-based; parameters: dose 10 mg/kg, route intraperitoneal; method in brief: as §3
[17] = Cmax in mouse at 2 mg/kg, po; type: ADME, organism-based; parameters: dose 2 mg/kg, route oral; conditions: in vivo; method in brief: as §2

Row | Compound | Activity [1] | Activity [2] | also measured
1 | C[n+]1cccc(-c2noc(-c3cccc(C#N)c3)n2)c1 | inactive | inactive | –
2 | N#Cc1cccc(-c2nc(-c3ccccc3)no2)c1 | inactive | inactive | –
3 | N#Cc1ccc(-n2nnc(-c3cccnc3)n2)cc1 | > 50% | inactive | Emax [3]: 0.96; EC50 [4]: 2200 nM
4 | N#Cc1cccc(-n2nnc(-c3ccc(Cl)nc3)n2)c1 | inactive | inactive | –
5 | N#Cc1cccc(-n2cc(-c3cccnc3)nn2)c1 | inactive | inactive | –
6 | N#Cc1cccc(-c2nc(-c3ccncc3)no2)c1 | inactive | inactive | –
7 | FC(F)(F)c1cccc(-c2nc(-c3cccnc3)no2)c1 | inactive | inactive | –
8 | c1ccc(-c2nc(-c3cccnc3)no2)cc1 | inactive | inactive | –
9 | NC(=O)c1cccc(-n2nnc(-c3cccnc3)n2)c1 | inactive | inactive | –
10 | N#Cc1cccc(-c2cn(-c3cccnc3)cn2)c1 | inactive | inactive | –
11 | N#Cc1cccc(-c2nc(-c3ccccn3)no2)c1 | inactive | inactive | –
12 | N#Cc1cccc(-c2nc(-c3cccnc3)no2)c1 | > 50% | inactive | EC50 [5]: 990 nM; Activity [6]: inactive; Activity [7]: inactive; Activity [8]: inactive; Activity [9]: inactive; EC50 [4]: 790 nM; Activity [10]: Active
13 | N#Cc1cccc(-c2ccn(-c3cccnc3)n2)c1 | inactive | inactive | –
14 | N#Cc1cccc(-n2cc(-c3cccnc3)cn2)c1 | inactive | inactive | –
15 | FC(F)(F)Oc1cccc(-c2nc(-c3cccnc3)no2)c1 | inactive | inactive | –
16 | N#Cc1cccc(-n2nnc(-c3ccccn3)n2)c1 | inactive | inactive | –
17 | c1cncc(-c2noc(-c3cccnc3)n2)c1 | > 50% | inactive | Emax [3]: 0.98; EC50 [4]: 1000 nM
18 | Clc1ccc(-c2nc(-c3cccnc3)no2)cc1 | inactive | inactive | –
19 | Fc1cccc(-c2nc(-c3cccnc3)no2)c1F | inactive | inactive | –
20 | COc1ccc(OC)c(-n2nnc(-c3cccnc3)n2)c1 | inactive | inactive | –
21 | Clc1cc(Cl)cc(-n2nnc(-c3cccnc3)n2)c1 | inactive | inactive | –
22 | N#Cc1cccc(-n2cnc(-c3cccnc3)n2)c1 | inactive | inactive | –
23 | Fc1ccc(-c2nc(-c3cccnc3)no2)cc1F | > 50% | inactive | Emax [3]: 1.2; EC50 [4]: 1300 nM
24 | N#Cc1cccc(-n2nnc(-c3cccnc3Cl)n2)c1 | inactive | inactive | –

Row | Compound | Activity [1] | Activity [2] | also measured
25 | C[n+]1cccc(-c2nnn(-c3cccc(C#N)c3)n2)c1 | inactive | inactive | –
26 | c1cncc(-c2nnn(-c3cccnc3)n2)c1 | > 50% | inactive | Emax [3]: 1.9; EC50 [4]: 700 nM
27 | N#Cc1cccc(-c2nnc(-c3cccnc3)[nH]2)c1 | inactive | inactive | –
28 | Clc1ccccc1-n1nnc(-c2cccnc2)n1 | inactive | inactive | –
29 | N#Cc1cccc(-n2ccc(-c3cccnc3)n2)c1 | inactive | inactive | –
30 | O=[N+]([O-])c1ccccc1-c1nc(-c2cccnc2)no1 | inactive | inactive | –
31 | N#Cc1cccc(-n2nnc(-c3cnccc3Cl)n2)c1 | inactive | inactive | –
32 | N#Cc1cccc(-n2nnc(-c3ccncc3)n2)c1 | inactive | inactive | –
33 | N#Cc1cccc(-c2cn(-c3cccnc3)nn2)c1 | inactive | inactive | –
34 | N#Cc1cccc(-c2ncn(-c3cccnc3)n2)c1 | inactive | inactive | –
35 | Fc1ccc(-n2nnc(-c3cccnc3)n2)c(F)c1 | inactive | inactive | –
36 | O=[N+]([O-])c1cccc(-c2nc(-c3cccnc3)no2)c1 | > 50% | inactive | Emax [3]: 1.2; EC50 [4]: 690 nM
37 | N#Cc1cccc(-n2nnc(-c3ccccc3)n2)c1 | inactive | inactive | –
38 | Clc1ccccc1-c1nc(-c2cccnc2)no1 | inactive | inactive | –
39 | Brc1cccc(-n2nnc(-c3cccnc3)n2)c1 | inactive | inactive | –
40 | N#Cc1cccc(-n2nnc(-c3cncc(Cl)c3)n2)c1 | inactive | inactive | –
41 | Cc1ccc(-n2nnc(-c3cccnc3)n2)cc1C#N | inactive | inactive | –
42 | Fc1cccc(-c2nc(-c3cccnc3)no2)c1 | inactive | inactive | –
43 | N#Cc1cccc(-n2cnc(-c3cccnc3)c2)c1 | inactive | inactive | –
44 | COc1cccc(-c2nc(-c3cccnc3)no2)c1 | inactive | inactive | –
45 | COc1cc(OC)cc(-n2nnc(-c3cccnc3)n2)c1 | inactive | inactive | –
46 | O=[N+]([O-])c1ccc(-c2nc(-c3cccnc3)no2)cc1 | > 50% | inactive | Emax [3]: 0.81; EC50 [4]: 1700 nM
47 | N#Cc1cccc(-n2nnc(-c3cccnc3)n2)c1 | > 50% | inactive | half-life [11]: 54 min; F (Mus musculus [12]): 100%; Vd (Mus musculus [13]): 2.7 L/kg; Activity [6]: inactive; Activity [7]: inactive; Activity [8]: inactive; Activity [9]: inactive; Emax [3]: 2.5; AUC (Mus musculus [14]): 21 µM·h; EC50 [4]: 2000 nM; concentration at 2 h [15]: 4.4 µM; Activity [10]: Active; concentration at 2 h [16]: 11 µM; Cmax [17]: 4.1 µM
